Measurements taken from ChEMBL document CHEMBL3102705, “Design, synthesis and investigation on the structure-activity relationships of N-substituted 2-aminothiazole derivatives as antitubercular agents” (Eur J Med Chem, 2014).
Values after ≈ are worked out from the molar mass of the structure shown.

What was measured:
[1] = system: Mycobacterium tuberculosis; assay: Antitubercular activity against Mycobacterium tuberculosis H37Rv ATCC 27294 assessed as growth inhibition after 16 to 24 hrs by microplate-Alamar Blue assay; type: functional
How it was run: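 MIC against M. tuberculosis H37Rv (ATCC 27294), actively replicating, by microplate Alamar Blue assay.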

[2] = Selectivity index, ratio of IC50 for African green monkey Vero cells to MIC for Mycobacterium tuberculosis H37Rv ATCC 27294; type: toxicity, cell-based; conditions: read-out: Selectivity Index
How it was run: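 Selectivity index calculated as the Vero cell cytotoxicity IC50 divided by the MABA MIC against H37Rv. Cytotoxicity was measured on Vero cells.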

Vero = assay: Cytotoxicity against African green monkey Vero cells assessed as cell viability after 72 hrs by MTS assay; type: cell-based; conditions: Chlorocebus sabaeus
How it was run: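 Value reported as an IC50 against Vero cells.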

[3] = system: Mycobacterium tuberculosis; assay: Antitubercular activity against recombinant Mycobacterium tuberculosis H37Rv ATCC 27294 expressing Vibrio harveyii luciferase gene with acetamidase promoter assessed as reduction of metabolic recovery after 10 days by low-oxygen recovery assay; type: functional; conditions: H37Rv ATCC 27294, 240 h
How it was run: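 Low oxygen recovery assay on H37Rv (ATCC 27294), used as an in vitro model of nonreplicating persistent M. tuberculosis. Each MIC is a single measurement.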

[4] = system: Mycobacterium tuberculosis; assay: Ratio of MIC for Mycobacterium tuberculosis H37Rv ATCC 27294 expressing Vibrio harveyii luciferase gene with acetamidase promoter by low-oxygen recovery assay to MIC for Mycobacterium tuberculosis H37Rv ATCC 27294 by microplate-Alamar Blue assay; type: functional

| SMILES | MIC [1] | further results |
| --- | --- | --- |
| Fc1ccc(Nc2nc(-c3cc(C(F)(F)F)ccc3F)cs2)cc1 | 59.5 µM (≈ 21.2 µg/mL) |  |
| Clc1cc(Cl)cc(Nc2nc3c(s2)-c2ccccc2C3)c1 | > 128 µM |  |
| Clc1cc(Cl)cc(Nc2nc(-c3ccccc3)cs2)c1 | 28.6 µM (≈ 9.19 µg/mL) |  |
| Fc1ccc(C(F)(F)F)cc1-c1csc(Nc2ccccc2Cl)n1 | > 128 µM |  |
| Fc1ccc(C(F)(F)F)cc1-c1csc(Nc2ccncc2)n1 | > 128 µM |  |
| Fc1ccc(C(F)(F)F)cc1-c1csc(Nc2ccc(Cl)cc2Cl)n1 | > 128 µM |  |
| Fc1ccc(C(F)(F)F)cc1-c1csc(Nc2cccc(Cl)c2)n1 | 30.1 µM (≈ 11.2 µg/mL) |  |
| Clc1cc(Cl)cc(Nc2nc3c(s2)CCc2ccccc2-3)c1 | 43.3 µM (≈ 15 µg/mL) |  |
| Cc1cc(C)cc(Nc2nc(-c3cc(C(F)(F)F)ccc3F)cs2)c1 | 30.1 µM (≈ 11 µg/mL) |  |
| Clc1cc(Cl)cc(Nc2nc(-c3ccccc3)c(-c3ccccc3)s2)c1 | > 128 µM |  |
| COc1ccc(-c2csc(Nc3cc(Cl)cc(Cl)c3)n2)cc1 | 15.6 µM (≈ 5.48 µg/mL) |  |
| Fc1ccc(C(F)(F)F)cc1-c1csc(Nc2ccc(Cl)cc2)n1 | 19.2 µM (≈ 7.16 µg/mL) | selectivity ratio [2]: 2.4; IC50 (Vero): 46.6 µM; MIC [3]: 31.5 µM; Ratio [4]: 2 |
| Cc1ccc(Nc2nc(-c3ccc(C)cc3)cs2)cc1 | > 128 µM |  |
| Clc1cc(Cl)cc(Nc2nc3c(s2)Cc2ccccc2-3)c1 | > 128 µM |  |
| CN[C@@H]1[C@H](O[C@H]2[C@H](O[C@H]3[C@H](O)[C@@H](O)[C@H](N=C(N)N)[C@@H](O)[C@@H]3N=C(N)N)O[C@@H](C)[C@]2(O)C=O)O[C@@H](CO)[C@H](O)[C@H]1O [STREPTOMYCIN] | 0.3 µM (≈ 0.174 µg/mL) |  |
| Cc1ccc(N(C)c2nc(-c3cc(C(F)(F)F)ccc3F)cs2)cc1 | 31.7 µM (≈ 11.6 µg/mL) | IC50 (Vero): > 128 µM |
| Cc1ccc(Nc2nc(-c3ccccc3)cs2)cc1 | 63.8 µM (≈ 17 µg/mL) |  |
| Cc1ccc(Nc2nc(-c3ccc(Cl)cc3)cs2)cc1 | > 128 µM |  |
| Fc1ccc(Nc2nc3c(s2)Cc2ccccc2-3)cc1 | > 128 µM |  |
| Cc1ccc(Nc2nc(-c3cc(C(F)(F)F)ccc3F)cs2)c(Cl)c1 | > 128 µM |  |
| Cc1ccc(Nc2nc(C)cs2)cc1 | > 128 µM |  |
| Clc1cc(Cl)cc(Nc2nc(-c3ccccc3)c(Cc3ccccc3)s2)c1 | 20 µM (≈ 8.23 µg/mL) | IC50 (Vero): 82.7 µM |
| Fc1ccc(C(F)(F)F)cc1-c1csc(NC2CCCCC2)n1 | 30.3 µM (≈ 10.4 µg/mL) |  |

| SMILES | MIC [1] | further results |
| --- | --- | --- |
| Cc1ccc2c(ccn2-c2nc(-c3cc(C(F)(F)F)ccc3F)cs2)c1 | > 128 µM |  |
| Cc1ccc(Nc2nc(-c3cc(C(F)(F)F)ccc3F)cs2)cc1 | 27.5 µM (≈ 9.69 µg/mL) | selectivity ratio [2]: 3.4; IC50 (Vero): 92.4 µM |
| Fc1ccc(C(F)(F)F)cc1-c1csc(Nc2cc(Cl)cc(Cl)c2)n1 | 15 µM (≈ 6.11 µg/mL) | selectivity ratio [2]: 3.3; IC50 (Vero): 50 µM; MIC [3]: 15.2 µM |
| Fc1ccc(C(F)(F)F)cc1-c1csc(N(Cc2ccccc2)c2cc(Cl)cc(Cl)c2)n1 | > 128 µM |  |
| CO[C@H]1/C=C/O[C@@]2(C)Oc3c(C)c(O)c4c(O)c(c(/C=N/N5CCN(C)CC5)c(O)c4c3C2=O)NC(=O)/C(C)=C\C=C\[C@H](C)[C@H](O)[C@@H](C)[C@@H](O)[C@@H](C)[C@H](OC(C)=O)[C@@H]1C [RIFAMPIN] | 0.1 µM (≈ 0.0823 µg/mL) |  |
| Cc1ccc(Nc2ncc(-c3ccccc3)s2)cc1 | > 128 µM |  |
| CC(=O)N1CCN(c2nc(-c3cc(C(F)(F)F)ccc3F)cs2)CC1 | 118 µM (≈ 44 µg/mL) |  |
| Cc1ccc(CNc2nc(-c3cc(C(F)(F)F)ccc3F)cs2)cc1 | > 128 µM |  |
| Cc1ccc(Nc2nc(-c3cc(C(F)(F)F)ccc3F)cs2)c(C)c1 | 30.8 µM (≈ 11.3 µg/mL) |  |
| Cc1ccc(C(=O)Nc2nc(-c3cc(C(F)(F)F)ccc3F)cs2)cc1 | > 128 µM |  |
| Cc1cccc(Nc2nc(-c3cc(C(F)(F)F)ccc3F)cs2)c1 | 29.8 µM (≈ 10.5 µg/mL) |  |
| CCN(c1cc(Cl)cc(Cl)c1)c1nc(-c2cc(C(F)(F)F)ccc2F)cs1 | > 128 µM |  |
| NNC(=O)c1ccncc1 [ISONIAZID] | 0.4 µM (≈ 0.0549 µg/mL) |  |
| COc1ccc(-c2csc(Nc3ccc(C)cc3)n2)cc1 | 13 µM (≈ 3.85 µg/mL) | IC50 (Vero): > 128 µM; MIC [3]: 31.8 µM; Ratio [4]: 2 |
| Fc1ccc(C(F)(F)F)cc1-c1csc(N2CCCCC2)n1 | 56.5 µM (≈ 18.7 µg/mL) |  |
| Cc1ccc(Nc2nc(-c3ccc(O)cc3)cs2)cc1 | > 128 µM |  |
| Cc1ccc(Nc2nc(-c3ccc(C(F)(F)F)cc3)cs2)cc1 | > 128 µM |  |
| Cc1ccc(Nc2nc(-c3ccccc3Cl)cs2)cc1 | > 128 µM |  |
| CN(C)c1nc(-c2cc(C(F)(F)F)ccc2F)cs1 | > 128 µM |  |
| Cc1ccccc1Nc1nc(-c2cc(C(F)(F)F)ccc2F)cs1 | 35.1 µM (≈ 12.4 µg/mL) |  |
| Cc1sc(Nc2cc(Cl)cc(Cl)c2)nc1-c1ccccc1 | 28.9 µM (≈ 9.69 µg/mL) |  |
| O=[N+]([O-])c1cn2c(n1)OC[C@@H](OCc1ccc(OC(F)(F)F)cc1)C2 [PRETOMANID] | 0.8 µM (≈ 0.287 µg/mL) |  |
